Assay results taken from ChEMBL document CHEMBL2413052, “Synthesis and initial in vitro biological evaluation of two new zinc-chelating compounds: comparison with TPEN and PAC-1” (Bioorg Med Chem, 2013).
The source made the active and inactive calls. The rule behind the calls is not given here.

How the values were obtained:
[1] = system: PC-12; assay: Induction of apoptosis in rat PC12 cells assessed as ROS induction at 100 uM measured after 1 to 4 hrs by DHR oxidation-based fluorometric assay; type: functional, cell-based
In short: (§1)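 PC12 cells in 96-well plates were loaded with DHR (0.1 µM) for 30 min at 37 °C, washed, then treated 1 h or 4 h. Medium was replaced with PBS and fluorescence read for 30 min (ex 485/em 535 nm). The slope gave ROS production, relative to the untreated-control slope at 4 h. Untreated and DMSO controls. Mean of 3 experiments ± S.D.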

[2] = system: PC-12; assay: Induction of apoptosis in rat PC12 cells at 100 uM after 24 hrs by trypan blue exclusion assay in presence of ZnSO4; type: functional, cell-based
In short: (§2)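 PC12 cells exposed 24 h to chelator (25, 100 or 200 µM), alone or together with ZnSO4, caspase-3 inhibitor, or DHR as ROS scavenger. Each additive was also tested alone. Stained with trypan blue. Dead cells expressed as % of total cells. Mean of 4 experiments ± S.D. One-way ANOVA with Holm-Sidak, compared against DMSO.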

[3] = Metal chelating activity of the compound assessed as zinc affinity by UV spectroscopy; type: functional
In short: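 Compound diluted from a 10 mM DMSO stock to 50 µM final in 50 mM Hepes, 100 mM NaNO3, pH 7.4. ZnSO4 added at 0–1 equiv and equilibrated 60 min. Absorbance spectra recorded from 260 to 500 nm; change followed at 360 and 400 nm.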

[4] = Lipophilicity, log P of the compound; type: physicochemical; details: octanol/water
[5] = system: PC-12; assay: Induction of apoptosis in rat PC12 cells at 100 uM after 24 hrs by trypan blue exclusion assay in presence of DHR; type: functional, cell-based; in short: as §2
[6] = system: PC-12; assay: Induction of apoptosis in rat PC12 cells at 100 uM after 24 hrs by trypan blue exclusion assay in presence of caspase-3 inhibitor C3-I; type: functional, cell-based; in short: as §2
[7] = system: PC-12; assay: Induction of apoptosis in rat PC12 cells assessed as procaspase-3 activation at 100 uM after 24 hrs by fluorometric assay; type: functional, cell-based
In short: (§3)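 PC12 cells in 96-well plates were treated 4 h. Lysed in modified RIPA buffer (50 mM Tris-HCl pH 7.4, 1% Igepal, 0.25% deoxycholate, 150 mM NaCl, 1 mM EGTA) containing 20 µM (DEVD)2-rhodamine 110. Lysate incubated 24 h at 37 °C, fluorescence read at ex 485/em 535 nm. Wells with 1 µM Ac-DEVD-cmk served as negative control. DMSO control; staurosporine 0.5 and 1 µM as positive controls. Mean of 5 experiments ± S.D.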

[8] = system: PC-12; assay: Induction of apoptosis in rat PC12 cells after 24 hrs by trypan blue exclusion assay; type: functional, cell-based; details: for EC50: PC-12, 24 h
In short: (§4)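 PC12 cells (rat pheochromocytoma) grown in DMEM with 5% horse serum, 10% FBS, penicillin/streptomycin and sodium pyruvate at 37 °C, 5% CO2. Treated 24 h at 10, 25, 50, 75, 100 and 200 µM in DMSO (0.1% final). Trypan blue in 0.9% NaCl added 1:4 for 30 min at 37 °C. Blue cells counted as dead, as % of total cells. Mean of 4 experiments ± S.D.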

[9] = system: PC-12; assay: Induction of apoptosis in rat PC12 cells assessed as ROS induction by DHE oxidation-based fluorometric assay; type: functional, cell-based
[10] = system: PC-12; assay: Induction of apoptosis in rat PC12 cells at 200 uM after 24 hrs by trypan blue exclusion assay in presence of DHR; type: functional, cell-based; in short: as §2
[11] = system: PC-12; assay: Induction of apoptosis in rat PC12 cells at 200 uM after 24 hrs by trypan blue exclusion assay in presence of caspase-3 inhibitor C3-I; type: functional, cell-based; in short: as §2
[12] = system: PC-12; assay: Induction of apoptosis in rat PC12 cells at 200 uM after 24 hrs by trypan blue exclusion assay in presence of ZnSO4; type: functional, cell-based; in short: as §2
[13] = system: PC-12; assay: Induction of apoptosis in rat PC12 cells at 200 uM after 24 hrs by trypan blue exclusion assay; type: functional, cell-based; in short: as §4
[14] = system: PC-12; assay: Induction of apoptosis in rat PC12 cells assessed as procaspase-3 activation at 200 uM after 24 hrs by fluorometric assay; type: functional, cell-based; in short: as §3
[15] = Distribution co-efficient, log D of the compound at pH 7.4; type: physicochemical; details: buffer
[16] = system: PC-12; assay: Induction of apoptosis in rat PC12 cells assessed as ROS induction at 200 uM measured after 1 to 4 hrs by DHR oxidation-based fluorometric assay; type: functional, cell-based; in short: as §1
[17] = system: PC-12; assay: Induction of apoptosis in rat PC12 cells assessed as procaspase-3 activation at 1 uM after 24 hrs by fluorometric assay; type: functional
In short: (§5)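 Rat PC12 cells were seeded in 96-well plates at 28 × 10^4 for 24 h, then treated for 4 h, with DMSO-treated cells as control. Cells were lysed in modified RIPA buffer (50 mM Tris-HCl pH 7.4, 1% Igepal, 0.25% deoxycholate, 150 mM NaCl, 1 mM EGTA) containing 20 µM (DEVD)2-Rhodamine 110. Lysate was incubated 24 h at 37 °C and read at ex 485/em 535 nm as RFU/million cells.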

[18] = system: PC-12; assay: Induction of apoptosis in rat PC12 cells assessed as procaspase-3 activation at 0.5 uM after 24 hrs by fluorometric assay; type: functional; in short: as §5
[19] = system: PC-12; assay: Induction of apoptosis in rat PC12 cells at 25 uM after 24 hrs by trypan blue exclusion assay in presence of ZnSO4; type: functional, cell-based; in short: as §2
[20] = system: PC-12; assay: Induction of apoptosis in rat PC12 cells at 25 uM after 24 hrs by trypan blue exclusion assay in presence of caspase-3 inhibitor C3-I; type: functional, cell-based; in short: as §2
[21] = system: PC-12; assay: Induction of apoptosis in rat PC12 cells assessed as ROS induction at 25 uM measured after 1 to 4 hrs by DHR oxidation-based fluorometric assay; type: functional, cell-based; in short: as §1
[22] = system: PC-12; assay: Induction of apoptosis in rat PC12 cells assessed as procaspase-3 activation at 25 uM after 24 hrs by fluorometric assay; type: functional, cell-based; details: in the assay text read “after 4 hrs” for “after 24 hrs”; in short: as §3

Compound | Kd [3] | Activity [8] | EC50 [8] | Activity [9] | Activity [10] | Activity [11] | Activity [12] | EC50 [13] | Activity [14] | logD [15] | Activity [16] | further results
C=CCc1cccc(/C=N/NC(=O)CN2CCN(Cc3ccccc3)CC2)c1O [PAC-1] | 42000 pM | Dose-dependent effect | 122 µM | inactive |  |  |  |  |  |  |  | Activity [1]: Active; Activity [2]: inactive; logP [4]: 3.43; Activity [5]: inactive; Activity [6]: inactive; Activity [7]: Active
Cc1ncc(CO)c(/C=N/NC(=O)CN2CCN(Cc3ccccc3)CC2)c1O | 0.2 pM | Dose-dependent effect |  | inactive | inactive | inactive | inactive | ND(Insoluble) | Active | 1.27 | Active | 
CN[C@@H]1C[C@H]2O[C@@](C)([C@@H]1OC)n1c3ccccc3c3c4c(c5c6ccccc6n2c5c31)C(=O)NC4 [STAUROSPORINE] |  |  |  |  |  |  |  |  |  |  |  | RFU [17]: 30000; RFU [18]: 6000
c1ccc(CN(CCN(Cc2ccccn2)Cc2ccccn2)Cc2ccccn2)nc1 | 0.00026 pM | Dose-dependent effect | 38 µM | inactive |  |  |  |  |  |  |  | Activity [19]: inactive; Activity [20]: inactive; Activity [21]: Active; Activity [22]: Active
O=C(CN1CCN(Cc2ccccc2)CC1)NNC(=O)CN(Cc1ccccn1)Cc1ccccn1 | 1000 pM | Dose-dependent effect |  | inactive | inactive | inactive | Active | ND(Insoluble) | Active | 1.4 | inactive | 
